Assay results reported in ChEMBL document CHEMBL1142928, “Substitution at the 8-position of 3''-deoxy-cyclic ADP-carbocyclic-ribose, a highly potent Ca2+-mobilizing agent, provides partial agonists” (Bioorg Med Chem, 2007).
Activity calls are given as the source filed them. No cut-off for these calls is given here.

Experiments:
Format in all cases: functional
Echinoidea [1] = assay: Inhibition of cADPcR-induced calcium release in Sea urchin egg homogenate
Method in brief: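 Hemicentrotus pulcherrimus egg homogenate was read by fura-2 fluorescence ratio (F340/F380). Homogenate was exposed to graded analogue concentrations, then challenged with the maximal concentration of cADPcR. IC50 values were derived from dose-dependent desensitization (cross-desensitization) of the cADPcR-induced Ca2+ release.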

Echinoidea [2] = assay: Calcium-mobilizing activity in Sea urchin egg homogenate relative to cADPcR
Method in brief: (§1)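 Homogenate of Hemicentrotus pulcherrimus sea urchin eggs. Ca2+ release was monitored fluorometrically with fura-2 as the F340/F380 ratio over a range of analogue concentrations. Each response was expressed as the percent change in ratio relative to the response to the maximal cADPcR concentration. EC50 values were taken from dose–response curves.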

Echinoidea [3] = assay: Calcium-mobilizing activity in Sea urchin egg homogenate; method in brief: as §1

For `[N-]=[N+]=Nc1nc2c(N)[n+]3cnc2n1[C@@H]1O[C@H](COP(=O)(O)OP(=O)([O-])OC[C@H]2C[C@@H]3[C@H](O)[C@@H]2O)[C@@H](O)[C@H]1O`, the IC50 (Echinoidea [1]) was 4200 nM.
Work on `Nc1nc2c(N)[n+]3cnc2n1[C@@H]1O[C@H](COP(=O)(O)OP(=O)([O-])OC[C@@H]2C[C@@H](O)[C@H]3C2)[C@@H](O)[C@H]1O` yielded an IC50 (Echinoidea [1]) of 44 nM, an Activity (Echinoidea [2]) of 14% and an EC50 (Echinoidea [3]) of 17 nM.
`CCCNc1nc2c(N)[n+]3cnc2n1[C@@H]1O[C@H](COP(=O)(O)OP(=O)([O-])OC[C@@H]2C[C@@H](O)[C@H]3C2)[C@@H](O)[C@H]1O` was tested, and the Activity (Echinoidea [3]) was “inactive”.
`Nc1c2nc(Cl)n3c2nc[n+]1[C@@H]1C[C@H](COP(=O)(O)OP(=O)([O-])OC[C@H]2O[C@@H]3[C@H](O)[C@@H]2O)[C@@H](O)[C@H]1O` showed an IC50 (Echinoidea [1]) of 3000 nM.
For `[N-]=[N+]=Nc1nc2c(N)[n+]3cnc2n1[C@@H]1O[C@H](COP(=O)(O)OP(=O)([O-])OC[C@@H]2C[C@@H](O)[C@H]3C2)[C@@H](O)[C@H]1O`, the IC50 (Echinoidea [1]) was 1100 nM, the Activity (Echinoidea [2]) was 16% and the EC50 (Echinoidea [3]) was 490 nM.
Work on `Nc1nc2c(N)[n+]3cnc2n1[C@@H]1O[C@H](COP(=O)([O-])OP(=O)(O)OC[C@H]2C[C@@H]3[C@H](O)[C@@H]2O)[C@@H](O)[C@H]1O` yielded an IC50 (Echinoidea [1]) of 96 nM, an Activity (Echinoidea [2]) of 33% and an EC50 (Echinoidea [3]) of 89 nM.
Molecule `Nc1c2nc(Cl)n3c2nc[n+]1[C@@H]1C[C@H](COP(=O)([O-])OP(=O)(O)OC[C@H]2O[C@@H]3[C@H](O)[C@@H]2O)C[C@H]1O` has an IC50 (Echinoidea [1]) of 410 nM, an Activity (Echinoidea [2]) of 21% and an EC50 (Echinoidea [3]) of 190 nM.
Molecule `Nc1c2ncn3c2nc[n+]1[C@@H]1C[C@H](COP(=O)([O-])OP(=O)(O)OC[C@H]2O[C@@H]3[C@H](O)[C@@H]2O)C[C@H]1O` has an Activity (Echinoidea [2]) of 100% and an EC50 (Echinoidea [3]) of 17 nM.
With `Nc1c2ncn3c2nc[n+]1[C@@H]1C[C@H](COP(=O)([O-])OP(=O)(O)OC[C@H]2O[C@@H]3[C@H](O)[C@@H]2O)[C@@H](O)[C@H]1O` the EC50 (Echinoidea [3]) was 79 nM.
